Hits are enriched below; roughly 12% of the tested compounds scored in any of these assays.
Arbovirus anti = antivirals against arbovirus infection; arbovirus infection cell-based antiviral screen; inhibition, % at 10 µM; 200,000 tested, 0.37% active; AID 1251; in the data active means inhibition above about 30%
Wee1 degr inh = inhibitors of human Wee1 degradation; AID 1321; HeLa Luc-Wee1K328M stability, luciferase luminescence; 100% = proteasome inhibitor MG132 effect; 220,000 tested, 1.2% active; reporter increase, % at 5 µM;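 active means activation above the mean of all tested compounds plus 3 SD, set per screening run, cut at about 8.8% in these data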;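 further: cells exposed to compound for 20 h before luminescence read; 0% = DMSO alone and 100% = MG132 at 30 µM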
L major viab = Leishmania major promastigote growth inhibition; inhibition, % at 10 µM; Leishmania major promastigotes, resazurin fluorescence viability; 200,000 tested, 9% active;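 further: promastigotes grown with compound for 44 hours at 28 °C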
Rad51 HR inh = blocks human Rad51 in homologous recombination; 200,000 tested, 0.085% active; hRad51 DNA strand exchange, fluorescence dequenching; Q06609; inhibition, % at 10 µM;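 active means inhibition above 40% at the single screening dose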;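 further: 0% = DMSO control wells and 100% = blanks with heterologous ssDNA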
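System: hRad51 filaments on single-stranded DNA; reagent: Fluorescein- and BHQ1-tagged 47-mer duplex; compound dosing: one concentration, 10 µM final; timing: filaments 15 min 37 °C, then compound 30 min; measured by: fluorescein emission 520 nm, excitation 485 nm; benchmarks: per-plate controls and blanks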
CHOP inh = blocks CHOP induction under ER stress. AID 2732. 220,000 tested, 3.8% active. inhibition, % at 10 µM. CHO-K1 CHOP-promoter luciferase, tunicamycin-induced, 15-18 h;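 active means compounds that reduced the stress-induced luciferase reporter signal by more than about 70% of percent inhibition, limit read from the data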;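 further: 0% = tunicamycin plus vehicle and 100% = wells without tunicamycin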
PKD1 kinase inh = inhibitors of human PKD1 kinase | Q15139 | PKD1 kinase fluorescence polarization assay | inhibition, % (no concentration beside the values) | 200,000 tested, 0.056% active
Target sequence (Q15139 whole entry, looked up): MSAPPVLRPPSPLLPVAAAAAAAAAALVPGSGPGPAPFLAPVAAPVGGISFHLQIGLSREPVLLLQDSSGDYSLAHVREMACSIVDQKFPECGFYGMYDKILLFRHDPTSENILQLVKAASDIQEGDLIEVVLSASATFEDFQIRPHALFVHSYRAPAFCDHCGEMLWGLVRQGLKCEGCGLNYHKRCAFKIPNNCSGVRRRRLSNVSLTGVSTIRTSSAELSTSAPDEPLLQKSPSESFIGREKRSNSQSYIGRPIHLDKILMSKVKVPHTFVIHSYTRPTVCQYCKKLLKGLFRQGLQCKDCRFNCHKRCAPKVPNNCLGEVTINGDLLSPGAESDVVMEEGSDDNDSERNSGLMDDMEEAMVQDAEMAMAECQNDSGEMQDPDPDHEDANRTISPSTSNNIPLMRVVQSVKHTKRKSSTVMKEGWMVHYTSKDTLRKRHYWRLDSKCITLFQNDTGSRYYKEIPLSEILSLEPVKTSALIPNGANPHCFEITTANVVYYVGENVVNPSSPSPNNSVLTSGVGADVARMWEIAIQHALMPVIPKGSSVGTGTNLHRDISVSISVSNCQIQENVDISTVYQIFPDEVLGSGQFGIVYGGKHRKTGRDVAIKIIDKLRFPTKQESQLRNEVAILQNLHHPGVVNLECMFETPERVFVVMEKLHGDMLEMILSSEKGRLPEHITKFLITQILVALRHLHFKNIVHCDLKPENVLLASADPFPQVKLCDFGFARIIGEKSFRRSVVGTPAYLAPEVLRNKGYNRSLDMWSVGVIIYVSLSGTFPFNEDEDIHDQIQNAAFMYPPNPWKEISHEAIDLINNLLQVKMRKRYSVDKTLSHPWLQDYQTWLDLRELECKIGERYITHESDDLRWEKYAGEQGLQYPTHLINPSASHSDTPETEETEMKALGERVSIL
L major 1uM = inhibitors of Leishmania major promastigote growth, repeat at 1 uM. 1,100 tested, 13% active. inhibition, % at 1 µM. L. major promastigote growth, resazurin fluorescence, 48 h. shares compounds with L major viab;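 active means inhibition above about 50% in both repeat tests, limit read from the data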
Wee1 stab conf = human Wee1 degradation inhibition, confirmation; shares compounds with Wee1 degr inh; HeLa Luc-Wee1K328M degradation, luminescence; vehicle 0%, proteasome-blocked wells 100%; activation, % at 5 µM; 1,100 tested, 4% active; AID 1410; in the data active means activation above about 8.9%
CHOP confirm = confirmation of CHOP induction inhibitors; shares compounds with CHOP inh; CHO-CHOP promoter luciferase reporter, tunicamycin-induced, luminescence; inhibition, % at 10 µM; 2,100 tested, 45% active;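 active means mean of three repeat readings of reporter signal inhibition above a set limit, cut at about 70% in these data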;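 further: 0% = tunicamycin plus vehicle and 100% = wells lacking tunicamycin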
Active calls of the source: *; i = inactive; . = not tested or not shown. Unless noted, no stated cut-off is given here; in the data, active means inhibition above about 50%; inactive means the rest.

SMILES	Arbovirus anti	Wee1 degr inh	L major viab	Rad51 HR inh	CHOP inh	PKD1 kinase inh	L major 1uM	others
CCC(C)/C(C)=N/NC(=O)CSc1nc2ccccc2[nH]1 (stereo unspecified)	1.6	2.3	5.5	0.9	3.2	1.4	.
Cc1ccc(-c2csc(=S)n2CC(=O)OCC(=O)NC(C)C(C)C)cc1 (stereo unspecified)	-9.5	2.5	63.6*	4.0	27.1	3.4	-19.1
COc1ccc(NS(=O)(=O)c2ccc(NC(=O)c3ccc(Br)cc3)cc2)nn1	-3.1	-3.2	-20.4	-6.0	23.9	-4.1	.
O=C(c1sc2ccccc2c1Cl)N(Cc1ccccc1Cl)C1CCS(=O)(=O)C1 (stereo unspecified)	-2.9	9.4*	99.6*	-8.2	12.1	-2.5	-2.5
c1ccc(-c2nc3nonc3nc2-c2ccccc2)cc1	-39.8	-2.3	84.0*	.	84.9*	4.1	-17.2
COC(=O)c1ccc(/C=C/C(=O)c2cccc(OC)c2)cc1	-37.9	-0.7	4.8	-0.9	-33.7	4.3	.
COc1ccc(CNC(=S)Nc2ccc3nc(N4CCOCC4)cc(C)c3c2)cc1	-8.0	8.4	4.8	-6.7	19.6	-3.8	.
CCCCN1C(=O)/C(=C/C=C2\Oc3ccccc3N2CC)SC1=S	-6.4	0.9	-2.2	i	29.1	31.9	.
O=C(O)Cc1ccc2sc(-c3ccccc3)nc2c1	-2.7	1.6	72.0*	-3.5	-2.3	-10.7	-5.7
Cn1c(SCC(=O)N/N=C/c2cc([N+](=O)[O-])ccc2O)nnc1-c1ccccc1	.	-3.0	.	0.1	60.1	.	.
Cc1ccc(S(=O)(=O)NC(N)=NCCc2ccc(Cl)cc2)cc1C	7.2	-2.4	51.5*	9.4	40.2	-8.2	-20.4
N#Cc1ccc(-c2csc(NC3=NCCCCC3)n2)cc1	-2.9	14.9*	87.1*	9.6	-0.1	3.5	-5.2	Wee1 stab conf=1.5
c1ccc(-n2cnc3cc(NCc4ccco4)ccc32)cc1	-18.3	5.9	5.2	0.6	-6.0	1.1	.
COc1ccccc1N1Cc2ccccc2C1	5.3	-1.4	90.5*	2.5	-3.8	-4.8	-10.5
C=CCNC(=O)c1ccc(Sc2ccc(C)cc2)c([N+](=O)[O-])c1	4.3	-2.1	-6.3	-12.3	15.1	2.6	.
O=C(C1CCC(CNc2nc(=S)[nH]c3ccccc23)CC1)N1CCN(c2ccccn2)CC1 (stereo unspecified)	-16.8	8.3	99.5*	.	25.0	2.6	38.5
CCOC(=O)N=Nc1c2ccccc2c2nc3no[nH]c3nc12	-30.1	-3.3	100.6*	1.3	104.5*	-2.9	100.2*	CHOP confirm=112.0*
O=C1C2C(c3ccccc3)C=CC(c3ccccc3)C2C(=O)N1c1ccccn1 (stereo unspecified)	1.5	0.4	-6.2	.	17.4	5.5	.
COc1ccc(N=C(c2ccccc2)c2c(C)[nH]n(-c3ccccc3)c2=O)c(OC)c1	.	5.4	.	23.9	15.2	.	.
O=C(OC(C(=O)NCc1ccco1)c1ccc(Cl)cc1)c1cccs1 (stereo unspecified)	.	-0.2	.	8.0	41.2	.	.
COCCN(Cc1ccccc1)C(=O)c1c(C)nn(-c2ccccc2)c1C	0.1	-0.3	0.4	-4.8	-13.9	2.3	.
CCC(C)(C)c1ccc(Oc2ccc(N)cc2)cc1	-30.1	-1.7	95.0*	-7.4	108.1*	-0.1	14.5	CHOP confirm=125.2*
CCOC(=O)c1c(NC(=O)CSc2nnc(-c3c[nH]c4ccccc34)n2CCOC)sc2c1CCCC2	5.0	-1.9	72.2*	.	12.7	-8.6	-11.0
CC1=C(C(=O)OCC(C)C)C2(O)C(=O)c3ccccc3C2(O)N1 (stereo unspecified)	-10.7	-0.6	-8.2	17.8	21.9	-5.0	.
CNCCCC12CCC(c3ccccc31)c1ccccc12	-44.4	-1.8	97.5*	-0.6	-5.6	2.1	0.6
SMILES	Arbovirus anti	Wee1 degr inh	L major viab	Rad51 HR inh	CHOP inh	PKD1 kinase inh	L major 1uM	others
Cc1ccccc1NC1=C/C(=N\S(=O)(=O)c2cccs2)c2ccccc2C1=O	-45.0	-1.5	100.5*	-2.0	106.7*	-2.5	96.9*	CHOP confirm=-13.0
Cc1ncsc1CCC(=O)N1CCCC(C(=O)c2ccc3c(c2)OCO3)C1 (stereo unspecified)	3.1	-2.4	-1.2	-8.2	6.1	7.8	.
Cc1nn(Cc2n[nH]c(=S)n2Cc2ccccc2)c(C)c1Cl	5.0	-3.1	89.6*	1.7	4.9	-6.8	-10.6
NC1=NC(=O)/C(=C\c2ccsc2)S1	4.1	-0.8	-6.2	-1.6	-9.9	-2.6	.
C[C@H]1CC[C@H]2C(=O)N3[C@H](c4ccccc4Br)[C@@H](C)CC[C@H]3C(=O)N2[C@@H]1c1ccccc1Br	-19.8	1.6	100.0*	.	84.9*	-4.6	15.7
NC(=O)Cn1cnc2nc3n(c2c1=O)CCC3	2.2	-1.1	-1.8	19.8	35.8	-9.1	.
CCCn1c(=O)c2[nH]c(-c3ccc(OCC(=O)Nc4ccc(C#N)cc4)cc3)nc2n(CCC)c1=O	.	.	.	.	-14.1	.	.
CC(C)CNC(=O)Cn1nc(C(F)(F)F)c2c1CCCC2	2.0	1.7	-5.7	.	-15.0	3.1	.
On1onc2c3cc(-c4ccccc4)nc3ccc21	-23.9	38.7*	100.4*	.	.	-3.8	-22.3	Wee1 stab conf=30.5*
Cc1nn(C)c(C(=O)N2CCOCC2)c1Cl	0.3	-1.9	-3.9	1.6	16.2	5.6	.
Cn1c(=O)oc2cc(S(=O)(=O)NCc3ccco3)ccc21	-0.5	3.6	-10.2	-0.4	4.3	1.8	.
Cc1c(CCOC(=O)CC23CC4CC(CC(C4)C2)C3)sc[n+]1CC(=O)c1ccccc1	-30.2	-1.4	90.9*	0.8	10.5	1.8	22.7
Cc1ccc(-n2nnnc2CCl)cc1	-4.9	-0.9	95.7*	12.1	108.3*	-3.8	14.7	CHOP confirm=-50.0
CC12CCC(C(=O)NCc3cccnc3)(OC1=O)C2(C)C (stereo unspecified)	-8.3	-2.3	-4.5	-7.5	-7.0	5.9	.
Fc1cccc(Cl)c1/C=N/n1c(-c2cccnc2)n[nH]c1=S	-5.3	1.6	1.3	2.6	22.8	-5.2	.
NC(=S)NNc1cccc2cccnc12	-29.2	-2.5	-2.3	-1.3	-5.5	-1.4	.
COc1ccc(C(=O)Nc2ccccc2C(=O)NC(Cc2c[nH]c3ccccc23)C(=O)O)cc1 (stereo unspecified)	8.2	-2.2	-2.7	23.6	11.9	-2.7	.
Cc1ccc2cccc(Oc3ncnc4sc(C)c(C)c34)c2n1	7.7	0.5	89.5*	.	3.8	0.8	-8.3
COc1ccc(OC)c(-c2cc(C(=O)Nc3ccc(F)cc3F)no2)c1	-13.0	-1.1	1.0	2.2	9.0	-5.0	.
CCN(CC(O)Cn1c2ccccc2c2ccccc21)S(=O)(=O)c1ccc(C)cc1 (stereo unspecified)	-33.6	-3.7	100.3*	-3.1	98.6*	-4.6	-10.2	CHOP confirm=34.8
COc1cc(/C=N/NC(=S)NC2CC3CC2C2C=CCC32)ccc1O (stereo unspecified)	.	2.6	.	-6.2	-53.9	.	.

Screening results deposited in PubChem by several laboratories.
